Laboratory results as given in ChEMBL document CHEMBL1121696, “Antimicrobial 3-methyleneflavanones” (1981).
≈ marks a conversion by molar mass, not a printed value. Each block holds one compound with its values, some of them ahead of it.

Columns and labels:
Candida albicans [1] = assay: Compound was tested for the antimicrobial activity against Candida albicans (ATCC 10231, NRRL Y-477); Range is 100 to >100; assay type: functional
Method in brief: (§1)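 Agar dilution MIC. Stocks and twofold serial dilutions in DMF or 50% aqueous DMF were mixed 1:100 into molten Eugon agar, giving final 100, 50, 25, 12.5, 6.2, 3.1 mcg/mL (further dilutions sometimes) and ≤1% DMF. Inocula came from 24 h Eugon agar slants at 32 °C, suspended at 10⁶ cells/mL and applied with a Steers replicator. MIC (lowest concentration inhibiting growth) was read after 24 h at 32 °C.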

Trichophyton benhamiae [2] = assay: Compound was tested for the antimicrobial activity against Trichophyton mentagrophytes (ATCC 4807); Range is 12.5-50; assay type: functional, Arthroderma benhamiae
Method in brief: (§2)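 Spores came from Eugon agar slants grown 1 week at 32 °C, suspended at 10⁶/mL in Eugon broth or saline, and applied by Steers replicator. The lowest inhibitory concentration was read after 48-72 h at 32 °C.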

Trichophyton benhamiae [3] = assay: Compound was tested for the antimicrobial activity against Trichophyton mentagrophytes (ATCC 4807); Range is 50 to >100; assay type: functional, Arthroderma benhamiae; method in brief: as §2
Enterococcus faecalis [4] = assay: Antimicrobial activity against Streptococcus faecalis (ATCC 10541); assay type: functional; method in brief: as §1
Aspergillus niger = assay: Antimicrobial activity against Aspergillus niger (ATCC 16404); assay type: functional; method in brief: as §2
Candida albicans [5] = assay: Antimicrobial activity against Candida albicans (ATCC 10231, NRRL Y-477); assay type: functional; method in brief: as §1
Staphylococcus aureus [6] = assay: Compound was tested for the antimicrobial activity against Staphylococcus aureus (ATCC 6538, NRRL B2747); Range is 50-100; assay type: functional; method in brief: as §1
Staphylococcus aureus [7] = assay: Antimicrobial activity against Staphylococcus aureus (ATCC 6538, NRRL B2747); Range is <3.1-6.2; assay type: functional; method in brief: as §1
Trichophyton benhamiae [8] = assay: Compound was tested for the antimicrobial activity against Trichophyton mentagrophytes (ATCC 4807); Range is <3.1-12.5; assay type: functional, Arthroderma benhamiae; method in brief: as §2
Trichophyton benhamiae [9] = assay: Antimicrobial activity against Trichophyton mentagrophytes (ATCC 4807); assay type: functional, Arthroderma benhamiae; method in brief: as §2
Staphylococcus aureus [10] = assay: Antimicrobial activity against Staphylococcus aureus (ATCC 6538, NRRL B2747); assay type: functional; method in brief: as §1
Trichophyton benhamiae [11] = assay: Compound was tested for the antimicrobial activity against Trichophyton mentagrophytes (ATCC 4807); Range is 12.5-25; assay type: functional, Arthroderma benhamiae; method in brief: as §2
Enterococcus faecalis [12] = assay: Compound was tested for the antimicrobial activity against Streptococcus faecalis (ATCC 10541); Range is 25-50; assay type: functional; method in brief: as §1
Candida albicans [13] = assay: Compound was tested for the antimicrobial activity against Candida albicans (ATCC 10231, NRRL Y-477); Range is 50 to >100; assay type: functional; method in brief: as §1
Trichophyton benhamiae [14] = assay: Compound was tested for the antimicrobial activity against Trichophyton mentagrophytes (ATCC 4807); Range is <3.1-25; assay type: functional, Arthroderma benhamiae; method in brief: as §2
Trichophyton benhamiae [15] = assay: Compound was tested for the antimicrobial activity against Trichophyton mentagrophytes (ATCC 4807); Range is 100 to >100; assay type: functional, Arthroderma benhamiae; method in brief: as §2
Trichophyton benhamiae [16] = assay: Compound was tested for the antimicrobial activity against Trichophyton mentagrophytes (ATCC 4807); Range is 6.2-12.5; assay type: functional, Arthroderma benhamiae; method in brief: as §2
Bacillus subtilis = assay: Compound was tested for its antimicrobial activity against Bacillus subtilis (ATCC 6633); assay type: functional; method in brief: as §1
Staphylococcus aureus [17] = assay: Compound was tested for the antimicrobial activity against Staphylococcus aureus (ATCC 6538, NRRL B2747); Range is 0.25-0.5; assay type: functional; method in brief: as §1
Staphylococcus aureus [18] = assay: Compound was tested for its antimicrobial activity against Staphylococcus aureus (NRRL B2747); assay type: functional; method in brief: as §1
[19] = system: Staphylococcus epidermidis; assay: Compound was tested for its antimicrobial activity against Staphylococcus epidermidis (ATCC 12228); assay type: functional; method in brief: as §1
Staphylococcus aureus [20] = assay: Compound was tested for its antimicrobial activity against Staphylococcus aureus(9-195); assay type: functional; method in brief: as §1
Staphylococcus aureus [21] = assay: Compound was tested for its antimicrobial activity against Staphylococcus aureus (ATCC 151); assay type: functional; method in brief: as §1
Enterococcus = assay: Compound was tested for its antimicrobial activity against Enterococcus (9-25)
Staphylococcus aureus [22] = assay: Compound was tested for its antimicrobial activity against Staphylococcus aureus(9-267); assay type: functional; method in brief: as §1
Cutibacterium acnes = assay: Compound was tested for its antimicrobial activity against Propionibacterium acnes (ATCC 6919); assay type: functional
Method in brief: (§3)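 Anaerobic bacteria were grown 72 h at 32 °C in fluid thioglycollate medium and used undiluted to inoculate, by Steers replicator, Eugon agar containing serial twofold compound dilutions made in DMF or 50% aqueous DMF (final 100 to 3.1 mcg/mL, ≤1% DMF). MIC was read after 72 h of anaerobic incubation (Gas-Pak jar) at 37 °C.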

Enterococcus faecalis [23] = assay: Compound was tested for its antimicrobial activity against Streptococcus faecalis (ATCC 10541); assay type: functional; method in brief: as §1
Trichophyton benhamiae [24] = assay: Compound was tested for the antimicrobial activity against Trichophyton mentagrophytes (ATCC 4807); Range is 6.1-12.5; assay type: functional, Arthroderma benhamiae; method in brief: as §2
Staphylococcus aureus [25] = assay: Compound was tested for its antimicrobial activity against Staphylococcus aureus (9-195); assay type: functional; method in brief: as §1
[26] = Compound was tested for its antimicrobial activity against Sarcina subflava (ATCC 7468); assay type: functional; method in brief: as §1
Staphylococcus aureus [27] = assay: Compound was tested for its antimicrobial activity against Staphylococcus aureus (9-267); assay type: functional; method in brief: as §1
[28] = system: Clostridium acetobutylicum; assay: Compound was tested for its antimicrobial activity against Clostridium acetobutylicum (ATCC 824); assay type: functional; method in brief: as §3
Staphylococcus aureus [29] = assay: Compound was tested for its antimicrobial activity against Staphylococcus aureus (ATCC 6538); assay type: functional; method in brief: as §1

SMILES: C=C1C(=O)c2ccccc2SC1c1ccccc1 (stereo not given)
MIC (Trichophyton benhamiae [3]): > 50 µg/mL | MIC (Enterococcus faecalis [4]): > 100 µg/mL | MIC (Aspergillus niger): > 100 µg/mL | MIC (Candida albicans [5]): > 100 µg/mL | MIC (Staphylococcus aureus [6]): 50 µg/mL (≈ 198 µM)

SMILES: O=C1/C(=C/Cl)C(c2ccccc2)Oc2ccccc21 (stereo not given)
MIC (Trichophyton benhamiae [9]): > 100 µg/mL | MIC (Enterococcus faecalis [4]): > 100 µg/mL | MIC (Aspergillus niger): > 100 µg/mL | MIC (Candida albicans [5]): > 100 µg/mL | MIC (Staphylococcus aureus [10]): > 100 µg/mL

SMILES: CN(C)/C=C1\C(=O)c2ccccc2OC1c1ccccc1 (stereo not given)
MIC (Trichophyton benhamiae [9]): 100 µg/mL (≈ 358 µM) | MIC (Enterococcus faecalis [4]): > 100 µg/mL | MIC (Aspergillus niger): > 100 µg/mL | MIC (Candida albicans [5]): > 100 µg/mL | MIC (Staphylococcus aureus [10]): > 100 µg/mL

SMILES: C=C1C(=O)c2ccccc2OC1(c1ccccc1)c1ccccc1
MIC (Trichophyton benhamiae [9]): > 100 µg/mL | MIC (Bacillus subtilis): 0.25 µg/mL (≈ 0.8 µM) | MIC (Staphylococcus aureus [17]): 0.25 µg/mL (≈ 0.8 µM) | MIC (Enterococcus faecalis [4]): 0.78 µg/mL (≈ 2.5 µM) | MIC (Staphylococcus aureus [18]): 0.5 µg/mL (≈ 1.6 µM) | MIC [19]: 0.25 µg/mL (≈ 0.8 µM) | MIC (Staphylococcus aureus [20]): 0.5 µg/mL (≈ 1.6 µM) | MIC (Staphylococcus aureus [21]): 0.25 µg/mL (≈ 0.8 µM) | MIC (Enterococcus): 1 µg/mL (≈ 3.2 µM) | MIC (Staphylococcus aureus [22]): 0.5 µg/mL (≈ 1.6 µM) | MIC (Cutibacterium acnes): 3.1 µg/mL (≈ 9.92 µM) | MIC (Enterococcus faecalis [23]): 1 µg/mL (≈ 3.2 µM)

SMILES: C=C1C(=O)c2ccccc2OC1c1cccc2ccccc12 (stereo not given)
MIC (Enterococcus faecalis [4]): 50 µg/mL (≈ 175 µM) | MIC (Staphylococcus aureus [7]): < 3.1 µg/mL | MIC (Trichophyton benhamiae [16]): 6.2 µg/mL (≈ 21.7 µM) | MIC (Aspergillus niger): > 100 µg/mL | MIC (Candida albicans [13]): > 50 µg/mL

SMILES: Oc1c(I)cc(Cl)c2cccnc12 [CLIOQUINOL]
MIC (Staphylococcus aureus [25]): 12.5 µg/mL (≈ 40.9 µM) | MIC (Bacillus subtilis): 6.2 µg/mL (≈ 20.3 µM) | MIC (Staphylococcus aureus [18]): 12.5 µg/mL (≈ 40.9 µM) | MIC [19]: 12.5 µg/mL (≈ 40.9 µM) | MIC (Staphylococcus aureus [21]): 3.1 µg/mL (≈ 10.1 µM) | MIC (Enterococcus): 25 µg/mL (≈ 81.8 µM) | MIC [26]: 3.1 µg/mL (≈ 10.1 µM) | MIC (Staphylococcus aureus [27]): 12.5 µg/mL (≈ 40.9 µM) | MIC (Cutibacterium acnes): 25 µg/mL (≈ 81.8 µM) | MIC [28]: < 6.2 µg/mL | MIC (Staphylococcus aureus [29]): 12.5 µg/mL (≈ 40.9 µM) | MIC (Enterococcus faecalis [23]): 12.5 µg/mL (≈ 40.9 µM)

SMILES: C=C(CC)C(=O)c1ccc(OCC(=O)O)c(Cl)c1Cl [ETHACRYNIC ACID]
MIC (Trichophyton benhamiae [9]): > 100 µg/mL | MIC (Enterococcus faecalis [4]): > 100 µg/mL | MIC (Aspergillus niger): > 100 µg/mL | MIC (Candida albicans [5]): > 100 µg/mL | MIC (Staphylococcus aureus [10]): > 100 µg/mL

SMILES: Oc1c(Cl)cc(Cl)c(Cl)c1Cc1c(O)c(Cl)cc(Cl)c1Cl [HEXACHLOROPHENE]
MIC (Staphylococcus aureus [25]): 1 µg/mL (≈ 2.46 µM) | MIC (Bacillus subtilis): 0.125 µg/mL (≈ 0.307 µM) | MIC (Staphylococcus aureus [18]): 0.5 µg/mL (≈ 1.23 µM) | MIC [19]: 0.5 µg/mL (≈ 1.23 µM) | MIC (Staphylococcus aureus [21]): 0.5 µg/mL (≈ 1.23 µM) | MIC (Enterococcus): 1 µg/mL (≈ 2.46 µM) | MIC [26]: 0.06 µg/mL (≈ 0.147 µM) | MIC (Staphylococcus aureus [27]): 1 µg/mL (≈ 2.46 µM) | MIC (Cutibacterium acnes): 0.06 µg/mL (≈ 0.147 µM) | MIC [28]: 0.06 µg/mL (≈ 0.147 µM) | MIC (Staphylococcus aureus [29]): 0.5 µg/mL (≈ 1.23 µM) | MIC (Enterococcus faecalis [23]): 0.125 µg/mL (≈ 0.307 µM)

Next, values leading:

MIC (Candida albicans [1]): > 100 µg/mL | MIC (Trichophyton benhamiae [2]): 12.5 µg/mL (≈ 31.7 µM)
SMILES: C=C1C(=O)c2cc(Br)ccc2OC1c1ccc(Br)cc1 (stereo not given)

MIC (Staphylococcus aureus [7]): < 3.1 µg/mL | MIC (Trichophyton benhamiae [8]): < 3.1 µg/mL
SMILES: C=C1C(=O)c2ccccc2OC1c1cccc(Cl)c1 (stereo not given)

MIC (Staphylococcus aureus [7]): < 3.1 µg/mL | MIC (Trichophyton benhamiae [11]): 12.5 µg/mL (≈ 42.8 µM) | MIC (Enterococcus faecalis [12]): 25 µg/mL (≈ 85.5 µM) | MIC (Candida albicans [13]): > 50 µg/mL
SMILES: C=C1C(=O)c2ccccc2OC1c1ccc(C(C)(C)C)cc1 (stereo not given)

MIC (Trichophyton benhamiae [14]): < 3.1 µg/mL | MIC (Staphylococcus aureus [10]): < 3.1 µg/mL
SMILES: C=C1C(=O)c2ccccc2OC1c1ccc(Cl)cc1 (stereo not given)

MIC (Trichophyton benhamiae [15]): > 100 µg/mL | MIC (Enterococcus faecalis [4]): > 100 µg/mL | MIC (Aspergillus niger): > 100 µg/mL | MIC (Candida albicans [5]): > 100 µg/mL | MIC (Staphylococcus aureus [10]): 50 µg/mL (≈ 159 µM)
SMILES: C=C1C(=O)c2cc(Br)ccc2OC1c1ccccc1 (stereo not given)

MIC (Trichophyton benhamiae [16]): 6.2 µg/mL (≈ 26.2 µM) | MIC (Aspergillus niger): 100 µg/mL (≈ 423 µM)
SMILES: C=C1C(=O)c2ccccc2OC1c1ccccc1 (stereo not given)

MIC (Staphylococcus aureus [7]): < 3.1 µg/mL | MIC (Trichophyton benhamiae [24]): 6.1 µg/mL (≈ 19.4 µM)
SMILES: C=C1C(=O)c2ccccc2OC1c1ccc(Br)cc1 (stereo not given)
